What was measured:
[1] = test system: Leishmania mexicana; assay: Antileishmanial activity against axenic amastigote stage of Leishmania mexicana (MNYC/BZ/62/M379) assessed as inhibition of parasite proliferation at 50 uM incubated for 24 hrs by alamar blue dye based fluorescence analysis; format: functional
Procedure, shortened: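 Primary single-point screen at 50 μM, in duplicate. Axenic L. mexicana amastigotes at 4x10⁵ mL⁻¹ incubated with compound 24 h at 33 °C in sealed plates, then alamarBlue for a further 24 h at the same temperature. Viability read by fluorescence at 560/600 nm against amphotericin B (50 μM) and DMSO controls.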

[2] = test system: Leishmania mexicana; assay: Antileishmanial activity against axenic amastigote stage of Leishmania mexicana (MNYC/BZ/62/M379) assessed as induction of parasite killing incubated for 24 hrs by alamar blue dye based fluorescence analysis; format: functional; conditions: read-out: ED50 (the source's name)
Procedure, shortened: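 L. mexicana axenic amastigotes (from promastigotes by pH/temperature shift; Schneider's with 20% HIFBS) at 4x10⁵ mL⁻¹, exposed to three-fold dilutions from 50 μM to 0.21 μM for 24 h at 33 °C in sealed plates. alamarBlue then added for another 24 h, fluorescence read at 560/600 nm. Amphotericin B (50 μM) positive, DMSO negative control. Duplicates on four occasions, EC₅₀ fitted.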

[3] = Cytotoxicity against mouse RAW264.7 cells assessed as induction of cell killing incubated for 24 hrs by alamar blue dye based fluorescence analysis; conditions: read-out: ED50
Procedure, shortened: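 Mouse macrophages seeded at 2.5×10^5 mL⁻¹ in DMEM/10% HIFBS, 24 h at 37 °C, 5% CO₂. Then washed and held 24 h in DMEM/2% HIFBS. Compounds 100 μM to 0.41 μM in 2% HIFBS medium for 24 h. alamarBlue 4 h, then fluorescence at 560/600 nm. Cycloheximide (50 μM) positive, DMSO negative control. EC₅₀ derived.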

[4] = Selectivity index, ratio of ED50 for mouse RAW264.7 cells to ED50 for antileishmanial activity against axenic amastigote stage of Leishmania mexicana (MNYC/BZ/62/M379); format: toxicity; conditions: read-out: Ratio ED50
Procedure, shortened: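 Selectivity index calculated as EC₅₀ in RAW macrophages (24 h alamarBlue cytotoxicity assay) divided by EC₅₀ against axenic L. mexicana amastigotes.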

[5] = test system: Leishmania mexicana; assay: Antileishmanial activity against axenic amastigote stage of Leishmania mexicana (MNYC/BZ/62/M379) infected in mouse RAW264.7 cells assessed as induction of parasite killing incubated for 24 hrs by alamar blue dye based fluorescence analysis; format: functional
Procedure, shortened: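 RAW264.7 cells seeded at 2.5x10⁵ mL⁻¹ in DMEM with 10% HIFBS for 24 h at 37 °C, 5% CO₂, then infected with axenic amastigotes at 25x10⁵ mL⁻¹ in DMEM with 2% HIFBS for 24 h. Washed 5x, compound added for 24 h. Cells lysed with 0.05% SDS, then grown in Schneider's (pH7, 15% HIFBS) 48 h at 26 °C. alamarBlue 4 h, fluorescence 560/600 nm. Triplicate, three occasions.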

Work on `CC1(C)CC[C@]2(C(=O)O)CC[C@]3(C)C(=CC[C@@H]4[C@@]5(C)CC[C@H](O)[C@@](C)(C=O)[C@@H]5CC[C@]43C)[C@@H]2C1` yielded an inhibition at 50 µM [1] of at least 95%, an EC50 [2] of 9.6 µM and a CC50 at 24 h [3] of 36.6 µM. The selectivity ratio [4] was 3.8.
For `CC(=O)OC[C@@]1(C)[C@@H]2CC[C@]3(C)[C@H](CC=C4[C@@H]5CC(C)(C)CC[C@]5(NC(=O)N5CCCC5)CC[C@]43C)[C@@]2(C)CC[C@@H]1O`, the inhibition at 50 µM [1] was at least 95%, the EC50 [2] was 10.4 µM and the CC50 at 24 h [3] was 10.9 µM. For the same molecule, the selectivity ratio [4] was 1.
With `CO[C@H]1O[C@H]([C@@H]2OC[C@@]3(C)[C@@H]4CC[C@]5(C)[C@H](CC=C6[C@@H]7CC(C)(C)CC[C@]7(C(=O)O)CC[C@]65C)[C@@]4(C)CC[C@@H]3O2)[C@@H](O)[C@H](O)[C@H]1O` the inhibition at 50 µM [1] was at least 95%, the EC50 [2] was 6 µM and the CC50 at 24 h [3] was 29.7 µM. For the same molecule, the selectivity ratio [4] was 5.
Work on `CC1(C)CC[C@]2(NC(=O)N3CCC[C@H]3C(=O)O)CC[C@]3(C)C(=CC[C@@H]4[C@@]5(C)CC[C@@H]6OC(C)(C)OC[C@@]6(C)[C@@H]5CC[C@]43C)[C@@H]2C1` yielded an inhibition at 50 µM [1] of at least 95%, an EC50 [2] of 0.9 µM and a CC50 at 24 h [3] of 5.4 µM. It also gave a selectivity ratio [4] of 6.
Work on `CC1(C)CC[C@]2(C(=O)O)CC[C@]3(C)C(=CC[C@@H]4[C@@]5(C)CC[C@H](OC(=O)CCC(=O)O)[C@@](C)(COC(=O)CCC(=O)O)[C@@H]5CC[C@]43C)[C@@H]2C1` yielded an inhibition at 50 µM [1] of at least 95%, an ED50 [5] of over 50 µM and an EC50 [2] of 2.3 µM. For the same molecule, the CC50 at 24 h [3] was over 100 µM and the selectivity ratio [4] was over 44.
With `C[C@H](O)[C@H]1OC(C[C@@H]2OC[C@@]3(C)[C@@H]4CC[C@]5(C)[C@H](CC=C6[C@@H]7CC(C)(C)CC[C@]7(C(=O)O)CC[C@]65C)[C@@]4(C)CC[C@@H]3O2)[C@@H](O)[C@@H]1O` (some centres undefined) the inhibition at 50 µM [1] was at least 95%, the EC50 [2] was 10.3 µM and the CC50 at 24 h [3] was 30.2 µM. For the same molecule, the selectivity ratio [4] was 2.9.
In the case of `COC(=O)[C@]12CCC(C)(C)C[C@H]1C1=CC[C@@H]3[C@@]4(C)CC[C@@H]5O[C@H]([C@H](O)[C@@H](O)[C@H](O)[C@H](O)CO)OC[C@@]5(C)[C@@H]4CC[C@@]3(C)[C@]1(C)CC2`, the inhibition at 50 µM [1] is reported as at least 95%, the EC50 [2] is reported as 9.5 µM and the CC50 at 24 h [3] is reported as 10.2 µM. For the same molecule, the selectivity ratio [4] was 1.1.
`C[C@H]1O[C@H](C[C@@H]2OC[C@@]3(C)[C@@H]4CC[C@]5(C)[C@H](CC=C6[C@@H]7CC(C)(C)CC[C@]7(C(=O)O)CC[C@]65C)[C@@]4(C)CC[C@@H]3O2)[C@H](O)[C@@H](O)[C@@H]1O` showed an inhibition at 50 µM [1] of at least 95% and an EC50 [2] of over 50 µM.
`CC1(C)CC[C@]2(C(=O)OCN3C(=O)c4ccccc4C3=O)CC[C@]3(C)C(=CC[C@@H]4[C@@]5(C)CC[C@H](O)[C@@](C)(CO)[C@@H]5CC[C@]43C)[C@@H]2C1` showed an inhibition at 50 µM [1] of at least 95% and an EC50 [2] of 17.8 µM.
Molecule `CC(=O)N1CCN(C(=O)N[C@]23CCC(C)(C)C[C@H]2C2=CC[C@@H]4[C@@]5(C)CC[C@@H]6OC(C)(C)OC[C@@]6(C)[C@@H]5CC[C@@]4(C)[C@]2(C)CC3)CC1` has an inhibition at 50 µM [1] of at least 95% and an EC50 [2] of 26.4 µM.
`CC1(C)CC[C@]2(C(=O)O)CC[C@]3(C)C(=CC[C@@H]4[C@@]5(C)CC[C@@H]6O[C@H](C[C@H]7O[C@H](CO)[C@@H](O)[C@H](O)[C@H]7O)OC[C@@]6(C)[C@@H]5CC[C@]43C)[C@@H]2C1` showed an inhibition at 50 µM [1] of at least 95%, an EC50 [2] of 7.5 µM and a CC50 at 24 h [3] of 36.7 µM. It also gave a selectivity ratio [4] of 4.9.
Molecule `CC(=O)OC[C@H](OC(C)=O)[C@H](OC(C)=O)[C@@H](OC(C)=O)[C@@H]1OC[C@@]2(C)[C@@H]3CC[C@]4(C)[C@H](CC=C5[C@@H]6CC(C)(C)CC[C@]6(C(=O)O)CC[C@]54C)[C@@]3(C)CC[C@@H]2O1` has an inhibition at 50 µM [1] of at least 95%, an EC50 [2] of 7.2 µM and a CC50 at 24 h [3] of 11.1 µM. The selectivity ratio [4] was 1.5.
Molecule `CC1(C)CC[C@]2(C(=O)O)CC[C@]3(C)C(=CC[C@@H]4[C@@]5(C)CC[C@@H]6O[C@H]([C@H](O)[C@@H](O)[C@H](O)CO)OC[C@@]6(C)[C@@H]5CC[C@]43C)[C@@H]2C1` has an inhibition at 50 µM [1] of at least 95%, an EC50 [2] of 9.7 µM and a CC50 at 24 h [3] of 29.2 µM. For the same molecule, the selectivity ratio [4] was 3.
In the case of `CC1(C)CC[C@]2(C(=O)OCc3ccccc3[N+](=O)[O-])CC[C@]3(C)C(=CC[C@@H]4[C@@]5(C)CC[C@H](O)[C@@](C)(CO)[C@@H]5CC[C@]43C)[C@@H]2C1`, the inhibition at 50 µM [1] is reported as at least 95% and the EC50 [2] is reported as over 50 µM.
In the case of `COC(=O)[C@]12CCC(C)(C)C[C@H]1C1=CC[C@@H]3[C@@]4(C)CC[C@@H]5O[C@H](CC6O[C@H]([C@H](C)O)[C@@H](O)[C@@H]6O)OC[C@@]5(C)[C@@H]4CC[C@@]3(C)[C@]1(C)CC2` (some centres undefined), the inhibition at 50 µM [1] is reported as at least 95% and the EC50 [2] is reported as over 50 µM.
With `CC1(C)CC[C@]2(C(=O)O)CC[C@]3(C)C(=CC[C@@H]4[C@@]5(C)CC[C@H](O[C@@H]6O[C@H](CO)[C@@H](O)[C@H](O)[C@H]6O)[C@@](C)(CO)[C@@H]5CC[C@]43C)[C@@H]2C1` [Hederagenin-3-O-beta-D-glucopyranoside] the inhibition at 50 µM [1] was at least 95% and the EC50 [2] was over 50 µM.
With `CC1(C)CC[C@]2(NC(=O)NCCN)CC[C@]3(C)C(=CC[C@@H]4[C@@]5(C)CC[C@@H]6OC(C)(C)OC[C@@]6(C)[C@@H]5CC[C@]43C)[C@@H]2C1` the inhibition at 50 µM [1] was at least 95% and the EC50 [2] was over 50 µM.
`CC1(C)CC[C@]2(C(=O)O)CC[C@]3(C)C(=CC[C@@H]4[C@@]5(C)CC[C@@H]6O[C@H]([C@H](O)[C@@H](O)[C@H](O)[C@H](O)CO)OC[C@@]6(C)[C@@H]5CC[C@]43C)[C@@H]2C1` showed an inhibition at 50 µM [1] of at least 95%, an EC50 [2] of 4.5 µM and a CC50 at 24 h [3] of 29.6 µM. It also gave a selectivity ratio [4] of 6.7.
`COC(=O)[C@]12CCC(C)(C)C[C@H]1C1=CC[C@@H]3[C@@]4(C)CC[C@@H]5O[C@H](c6ccccc6C(=O)O)OC[C@@]5(C)[C@@H]4CC[C@@]3(C)[C@]1(C)CC2` gave an inhibition at 50 µM [1] of at least 95%, an EC50 [2] of 10 µM and a CC50 at 24 h [3] of 4.8 µM. The selectivity ratio [4] was 0.5.
`CCOC(=O)[C@]12CCC(C)(C)C[C@H]1C1=CC[C@@H]3[C@@]4(C)CC[C@H](O)[C@@](C)(CO)[C@@H]4CC[C@@]3(C)[C@]1(C)CC2` gave an inhibition at 50 µM [1] of at least 95% and an EC50 [2] of over 50 µM.
`CC1(C)CC[C@]2(NC(=O)NCCCn3ccnc3)CC[C@]3(C)C(=CC[C@@H]4[C@@]5(C)CC[C@@H]6OC(C)(C)OC[C@@]6(C)[C@@H]5CC[C@]43C)[C@@H]2C1` gave an inhibition at 50 µM [1] of at least 95% and an EC50 [2] of 37.6 µM.
Molecule `C[C@H](O)[C@H](O)[C@@H](O)[C@@H](O)[C@@H]1OC[C@@]2(C)[C@@H]3CC[C@]4(C)[C@H](CC=C5[C@@H]6CC(C)(C)CC[C@]6(C(=O)O)CC[C@]54C)[C@@]3(C)CC[C@@H]2O1` has an inhibition at 50 µM [1] of at least 95% and an EC50 [2] of 21.2 µM.

Reference: ChEMBL document CHEMBL4673181, “An investigation of the antileishmanial properties of semi-synthetic saponins” (RSC Med Chem, 2020)
